Reference: ChEMBL document CHEMBL5329183, “Naphthylthiazoles: a class of broad-spectrum antifungals” (RSC Med Chem, 2023)
Values after ≈ are worked out from the molar mass of the structure shown.

How the values were obtained:
[1] = Antibacterial activity against Lactobacillus casei HM334 assessed as inhibition of bacterial growth; type: toxicity; details: lacticaseibacillus casei
[2] = Plasma concentration in Sprague-Dawley rat at 25 mg/kg, po administered as single dose and measured within few minutes by LC/MS/MS analysis; type: ADME, organism-based; details: in vivo
Summary of the method: (§1)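 Male naïve Sprague–Dawley rats (n=3) received a single 25 mg kg−1 oral gavage dose in 5% ethanol/45% PEG 400/50% water. EDTA-K2 blood was sampled over 24 h post-dose. Plasma levels were measured by LC/MS/MS after acetonitrile protein precipitation, and parameters came from two-compartment analysis.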

[3] = system: Cryptococcus neoformans; assay: Anti-cryptococcal activity against Cryptococcus neoformans NR 41300 infected in mouse J774 cells assessed as log reduction of intracellular fungal colony forming unit at 4 ug/ml measured after 24 hrs; type: functional; details: dose 4 µg/ml
Summary of the method: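 C. neoformans NR-41300 was grown 48 h in YPD, washed, and used to infect J774 macrophages at MOI ~100:1 for 1 h, followed by PBS washes. Compounds at 4 μg mL−1 (triplicate) were applied for 22 h at 37 °C, 5% CO2. Extracellular yeast were killed with amphotericin B 1 μg mL−1 for 1 h. Cells were lysed in 0.1% Triton X-100 and plated on YPD agar for 48 h at 37 °C; readout log10 CFU mL−1.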

[4] = Selectivity ratio of CC50 for cytotoxicity against African green monkey Vero cells to MIC for antifungal activity against Cryptococcus gattii NR 43210; type: toxicity, cell-based
[5] = Selectivity ratio of CC50 for cytotoxicity against African green monkey Vero cells to MIC for antifungal activity against Cryptococcus neoformans NR 41298; type: toxicity, cell-based
[6] = Plasma concentration in Sprague-Dawley rat at 25 mg/kg, po administered as single dose and measured for 18 hrs by LC/MS/MS analysis; type: ADME, organism-based; summary of the method: as §1
[7] = Selectivity ratio of CC50 for cytotoxicity against human Caco-2 cells to MIC for antifungal activity against Cryptococcus gattii NR 43209; type: toxicity, cell-based
[8] = system: Staphylococcus aureus; assay: Antibacterial activity against Methicillin-resistant Staphylococcus aureus USA300 assessed as inhibition of bacterial growth; type: functional
[9] = Half life in Sprague-Dawley rat at 25 mg/kg, po administered as single dose by LC/MS/MS analysis; type: ADME, organism-based; details: in vivo; summary of the method: as §1
[10] = Antifungal activity against Cryptococcus gattii NR 43213 assessed as inhibition of fungal growth incubated for 48 hrs by broth microdilution method; type: functional, Cryptococcus gattii VGI
Summary of the method: (§2)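 Broth microdilution per CLSI guidelines against clinical isolates, incubated at 35 °C for 24 h (Candida, Aspergillus) or 48 h (Cryptococcus). MIC was the lowest concentration giving 50% growth inhibition.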

[11] = system: Candida parapsilosis; assay: Antifungal activity against Candida parapsilosis CAB 502638 assessed as inhibition of fungal growth incubated for 24 hrs by broth microdilution method; type: functional; details: Lodderomyces parapsilosis; summary of the method: as §2
[12] = AUC in Sprague-Dawley rat at 25 mg/kg, po administered as single dose by LC/MS/MS analysis; type: ADME, organism-based; parameters: dose 25 mg/kg, route po; details: in vivo; summary of the method: as §1
[13] = Volume of distribution in Sprague-Dawley rat at 25 mg/kg, po administered as single dose by LC/MS/MS analysis; type: ADME, organism-based; details: in vivo
Summary of the method: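 Male naïve Sprague–Dawley rats (n = 3) received a single 25 mg kg−1 dose by oral gavage in 5% ethanol/45% PEG 400/50% water. EDTA-K2 blood was sampled over 24 h. Plasma levels were measured by LC/MS/MS after acetonitrile protein precipitation, and parameters came from two-compartment analysis.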

[14] = Apparent permeability of the compound measured after 4 hrs by PAMPA assay; type: ADME
Summary of the method: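 PAMPA: compound was placed in pH 6.5 donor buffer across a lipid-pretreated PVDF filter from pH 7.4 acceptor buffer, and incubated 4 h at ambient temperature. Donor and acceptor amounts at start and end were measured by UV absorbance to give apparent permeability.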

[15] = system: Aspergillus fumigatus; assay: Antifungal activity against Aspergillus fumigatus NR 35304 assessed as inhibition of fungal growth incubated for 24 hrs by broth microdilution method; type: functional; summary of the method: as §2
[16] = system: Cryptococcus neoformans; assay: Antifungal activity against Cryptococcus neoformans NR 48767 assessed as inhibition of fungal growth incubated for 48 hrs by broth microdilution method; type: functional
Summary of the method: (§3)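 Clinical isolate; CLSI broth microdilution over a range of concentrations (media listed: RPMI 1640, MOPS, YPD). MIC read as lowest concentration inhibiting growth by 50% after 48 h incubation at 35 °C.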

[17] = Antibacterial activity against Lactobacillus crispatus HM370 assessed as inhibition of bacterial growth; type: toxicity
[18] = Selectivity ratio of CC50 for cytotoxicity against human Caco-2 cells to MIC for antifungal activity against Cryptococcus gattii NR 43216; type: toxicity, cell-based
[19] = Selectivity ratio of CC50 for cytotoxicity against African green monkey Vero cells to MIC for antifungal activity against Cryptococcus neoformans NR 48771; type: toxicity, cell-based
[20] = Selectivity ratio of CC50 for cytotoxicity against human Caco-2 cells to MIC for antifungal activity against Cryptococcus gattii NR 43210; type: toxicity, cell-based
[21] = system: [Candida] auris; assay: Antifungal activity against Candida auris 381 assessed as inhibition of fungal growth incubated for 24 hrs by broth microdilution method; type: functional; details: Candidozyma auris
Summary of the method: (§4)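 Clinical isolate; CLSI broth microdilution over a range of concentrations (media listed: RPMI 1640, MOPS, YPD). MIC taken as lowest concentration giving 50% growth inhibition after 24 h at 35 °C.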

[22] = system: Candida parapsilosis; assay: Antifungal activity against Candida parapsilosis ATCC 22019 assessed as inhibition of fungal growth incubated for 24 hrs by broth microdilution method; type: functional; details: Lodderomyces parapsilosis; summary of the method: as §4
[23] = Selectivity ratio of CC50 for cytotoxicity against African green monkey Vero cells to MIC for antifungal activity against Cryptococcus neoformans NR 48773; type: toxicity, cell-based
[24] = Selectivity ratio of CC50 for cytotoxicity against human Caco-2 cells to MIC for antifungal activity against Cryptococcus neoformans NR 48773; type: toxicity, cell-based
[25] = system: Cryptococcus neoformans; assay: Antifungal activity against Cryptococcus neoformans NR 41298 assessed as inhibition of fungal growth incubated for 48 hrs by broth microdilution method; type: functional; summary of the method: as §3
[26] = system: Pichia kudriavzevii; assay: Antifungal activity against Candida krusei ATCC 34135 assessed as inhibition of fungal growth incubated for 24 hrs by broth microdilution method; type: functional; summary of the method: as §2
[27] = Selectivity ratio of CC50 for cytotoxicity against human Caco-2 cells to MIC for antifungal activity against Cryptococcus neoformans NR 48770; type: toxicity, cell-based
[28] = Selectivity ratio of CC50 for cytotoxicity against human Caco-2 cells to MIC for antifungal activity against Cryptococcus neoformans NR 41299; type: toxicity, cell-based
[29] = Selectivity ratio of CC50 for cytotoxicity against African green monkey Vero cells to MIC for antifungal activity against Cryptococcus neoformans NR 41300; type: toxicity, cell-based
[30] = system: J774; assay: Cytotoxicity against mouse J774 cells assessed as reduction in cell viability at 64 ug/ml measured after 24 hrs by MTS assay; type: toxicity, cell-based; details: j774, 24 h, dose 64 µg/ml
Summary of the method: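 J774 murine macrophages were grown in DMEM with 10% FBS and exposed to compounds for 24 h at 37 °C, 5% CO2. After 3 h with MTS, OD490 was read. Viability was expressed relative to DMSO-matched controls.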

[31] = Antifungal activity against Cryptococcus gattii NR 43210 assessed as inhibition of fungal growth incubated for 48 hrs by broth microdilution method; type: functional, Cryptococcus gattii VGI; summary of the method: as §2
[32] = Selectivity ratio of CC50 for cytotoxicity against human Caco-2 cells to MIC for antifungal activity against Cryptococcus gattii NR 43214; type: toxicity, cell-based

Compound	MIC [1] [µg/mL]	Activity [3] [log10CFU/ml]	selectivity ratio [4]	selectivity ratio [5]	selectivity ratio [7]	MIC [8] [µg/mL]	MIC [10] [µg/mL]	MIC [11] [µg/mL]	Papp at 4 h [14] [×10⁻⁶ cm/s]	MIC [15] [µg/mL]	MIC [16] [µg/mL]	MIC [17] [µg/mL]	selectivity ratio [18]	selectivity ratio [19]	selectivity ratio [20]	MIC [21] [µg/mL]	MIC [22] [µg/mL]	selectivity ratio [23]	selectivity ratio [24]	MIC [25] [µg/mL]	further results
Cc1nc(-c2ccc3ccccc3c2)sc1-c1nnc(N[C@@H]2CCCC[C@H]2N)o1 (relative stereo)	> 128	0.66	64	64	64	64 (≈ 158 µM)	2 (≈ 4.93 µM)	1 (≈ 2.47 µM)	57.7	4 (≈ 9.86 µM)	2 (≈ 4.93 µM)	> 128	64	64	64	2 (≈ 4.93 µM)	1 (≈ 2.47 µM)	64	64	1 (≈ 2.47 µM)	Cp [2]: 1000 ng/mL; concentration at 18 h [6]: 1000 ng/mL; half-life [9]: 3.6 h; AUC [12]: 79200 ng·h/mL; Vd [13]: 1.64 L; MIC [26]: 1 µg/mL (≈ 2.47 µM); selectivity ratio [27]: 64; selectivity ratio [28]: 64; selectivity ratio [29]: 64; Activity [30]: Non-Toxic; MIC [31]: 1 µg/mL (≈ 2.47 µM); selectivity ratio [32]: 64
Cc1nc(-c2ccc3ccccc3c2)sc1-c1nnc(N[C@@H]2CCCC[C@@H]2N)o1 (relative stereo)	128 (≈ 316 µM)	1.04	64	64	64	> 64	2 (≈ 4.93 µM)	1 (≈ 2.47 µM)	26.3	4 (≈ 9.86 µM)	2 (≈ 4.93 µM)	> 128	64	64	64	2 (≈ 4.93 µM)	1 (≈ 2.47 µM)	64	64	1 (≈ 2.47 µM)	MIC [26]: 1 µg/mL (≈ 2.47 µM); selectivity ratio [27]: 64; selectivity ratio [28]: 64; selectivity ratio [29]: 64; Activity [30]: Non-Toxic; MIC [31]: 1 µg/mL (≈ 2.47 µM); selectivity ratio [32]: 64
